MDM2 E3 inh: inhibitors of human Mdm2 E3 ubiquitin ligase | Q00987 | cell-based MDM2 ubiquitination luciferase reporter, 2 h; 0 = plate control, 100 = twice control, blank-subtracted | actives 0.11% (n = 210,000) | signal enhancement, % at 5 µM | AID 1230;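 active = signal enhancement of 30% or more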;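 note: luminescence tracks abundance of the self-degrading MDM2-luciferase fusion protein; higher signal means inhibition of MDM2 E3 ligase activity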
Target sequence (Q00987 whole entry, looked up, the tested form may be a part): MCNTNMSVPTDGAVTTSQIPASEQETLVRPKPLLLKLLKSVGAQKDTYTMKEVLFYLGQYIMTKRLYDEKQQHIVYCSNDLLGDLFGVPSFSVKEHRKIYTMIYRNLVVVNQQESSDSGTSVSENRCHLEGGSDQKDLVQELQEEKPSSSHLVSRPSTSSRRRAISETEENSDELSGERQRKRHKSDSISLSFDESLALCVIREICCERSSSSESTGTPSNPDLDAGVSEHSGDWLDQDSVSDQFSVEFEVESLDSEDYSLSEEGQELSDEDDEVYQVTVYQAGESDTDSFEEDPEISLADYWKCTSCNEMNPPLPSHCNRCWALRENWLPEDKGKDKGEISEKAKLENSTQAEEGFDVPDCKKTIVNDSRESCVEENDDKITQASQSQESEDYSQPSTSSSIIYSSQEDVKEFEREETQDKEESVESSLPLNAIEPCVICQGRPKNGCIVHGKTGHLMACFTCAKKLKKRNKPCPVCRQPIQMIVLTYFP
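Material: stable MDM2–luciferase fusion reporter cells / Quantity: 2000 cells/well / Dosing: single 5 µM compound dose, 0.2% final DMSO / Buffer or medium: DMEM / Schedule: 4 h cell settling then 2 h compound exposure, 37 °C / Detection: luminescence with SteadyLite reagent, 15 min at room temperature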
pCIP destab: compounds decreasing mouse p/CIP protein stability; actives 0.01% (n = 290,000); Q05BA5; AID 1984; decrease of EGFP signal, % at 10 µM; F442A p/CIP-EGFP cells, EGFP fluorescence, 16 h;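 active = EGFP signal decrease of at least 30% at 10 µM or well 3 SD below plate mean, unless failing retest; inactive = the rest, including hits failing retest or dose response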
Lipid droplet: modulators of hepatic lipid droplet formation; inhibition, % at 6.5 µM; actives 0.4% (n = 240,000); AML12 mouse hepatocytes, oleate lipid droplets, BODIPY imaging;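 active = lipid droplet intensity inhibited by at least 50%, with more than 500 cells counted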
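Material: mouse AML12 hepatocyte cell line, fixed after treatment; Timing: compound with oleate, overnight; Technique: high-content imaging of BODIPY-stained droplets and DAPI nuclei; Probe or stimulus: oleate, 100 µM final; Dosing: compound at 6.5 µM only.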
Hep lipid conf: confirmation of inhibitors of hepatic lipid droplet formation; shares compounds with Lipid droplet; AML12 mouse hepatocytes, BODIPY lipid droplet imaging; droplets induced with 100 µM oleic acid; inhibition, % at 5.2 µM; actives 65% (n = 870);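 active = inhibition of lipid droplet metric at least 50%, with more than 300 cells in each of four replicates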;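 note: plate controls were DMSO with oleic acid for no effect and 5 µM Triacsin-C for full effect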
AML12 cytotox: AML12 hepatocyte cytotoxicity (counter-screen); shares compounds with Lipid droplet; AML12 mouse hepatocytes, DAPI nuclear morphology cytotoxicity imaging; active compounds read high; cells fed 100 µM oleate overnight; z-score at 5 µM; actives 3% (n = 870); AID 463200; in the data active = z-score above about 6.3;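 note: compound exposure lasted overnight at 37 °C before fixation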
AML12 tox ATP: confirmation of cytotoxicity in AML12 mouse hepatocytes | shares compounds with Lipid droplet | AML12 mouse hepatocyte viability, ATP luminescence; cells loaded with 100 µM oleic acid | cytotoxicity, % at 50 µM | 530 tested, under 10 active;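 active = cytotoxicity above 50% in each of four replicates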;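 note: compound exposure lasted overnight at 37 °C before the ATP read; 0% = DMSO-treated cells and 100% = wells with no cells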
Active calls of the source: *; x = no result given. Many of the other results were omitted from the sample, so hits are more common in it than they were.

SMILES	MDM2 E3 inh	pCIP destab	Lipid droplet	Hep lipid conf	AML12 cytotox	others
Cc1ccc(N2CCN(S(=O)(=O)c3c(C)nc4scc(C)n4c3=O)CC2)c(C)c1	x	1.0	-59.7	x	x
Cc1ccc(NS(=O)(=O)c2ccc3c(c2)NC(=O)CCS3)cc1C	x	0.2	-30.6	x	x
N#CCCN(Cc1cccs1)C(=O)Nc1ccc(F)cc1	-0.6	0.0	4.6	x	x
CC1CN(c2ccc(C(=O)c3ccccc3C(=O)O)cc2[N+](=O)[O-])CC(C)O1 (centres undefined)	-14.9	-1.4	-2.5	x	x
O=C(NCc1cccs1)C1CCCN1C(=O)Nc1ccccc1Cl (centres undefined)	x	-3.0	-2.1	x	x
CC(NC(=O)C1CCN(S(=O)(=O)c2cccc3nonc23)CC1)c1ccccc1 (centres undefined)	x	-4.8	5.4	x	x
COc1ccc(-c2cc(=O)oc3cc4occ(C)c4cc23)cc1	-19.7	-7.8	x	x	x
COc1ccc(-c2cc(C(F)(F)F)nc(SCc3cccc(C(=O)O)c3)n2)cc1	-13.8	-10.2	x	x	x
COc1cc2c(cc1OC)CN(C(=O)C1CCCN1S(=O)(=O)c1ccc(C)cc1)CC2 (centres undefined)	x	-7.0	-28.1	x	x
COc1ccc(CNC(=O)CCc2c[nH]c3ccccc23)cc1	x	-21.0	-6.9	x	x
CCOc1ccc(CCNC(=O)COC(=O)c2ccccc2O)cc1OCC	-7.5	-4.1	42.5	x	x
OCC[C@@H]1C[C@H](O)[C@@H](O)[C@]2(Cc3ccccc3O2)O1	x	1.2	62.3*	45.0	0.0827
COc1ccc(NC(=O)c2cccc(OC(=S)N3CCOCC3)c2)cc1	-7.7	-16.3	9.7	x	x
CCc1ccccc1NC(=O)COc1ccc(C(=S)N2CCCC2)cc1	-18.4	-9.7	54.8*	38.1	0.0945
CCCCOc1ccc(C(C)NC(=O)CCS(=O)(=O)Cc2ccc(C)cc2)cc1 (centres undefined)	-17.0	6.0	51.8*	103.0*	-0.154
C#CCOCCOCCOCCNc1nc(N2CCOCC2)nc(N2CCN(C(=O)[C@H]([C@@H](C)CC)n3cc([C@@H](N)Cc4ccc(O)cc4)nn3)CC2)n1	x	-9.2	55.0*	13.3	-0.697
COC(=O)c1c(N2C(=O)[C@H]3[C@@H](C2=O)[C@]2(C(=O)Nc4c(C)cc(C)cc42)N2CCC[C@@H]32)sc(C)c1C	-1.2	-0.7	68.0*	32.1	0.0645
CCCCn1c(N)c(N(Cc2ccccc2OC)C(=O)COc2ccccc2C#N)c(=O)[nH]c1=O	-6.1	2.1	-6.7	x	x
COC(=O)Nc1nc(C)c(C(=O)N(C)C)s1	-9.1	7.3	x	x	x
O=C1c2ccccc2-c2c1cccc2C(=O)N1CCCCC1	-10.0	1.6	-8.7	x	x
O=C(Cc1ccc(F)cc1)Nc1nc(-c2ccc(F)cc2)cs1	x	-23.6	28.7	x	x
Cc1nnn(C23C[C@@H]4C[C@@H](CC(C(=O)N5CCN(c6ccccc6)CC5)(C4)C2)C3)n1	-3.0	-5.7	-7.2	x	x
O=C(CSc1nnc(Cc2ccccc2)o1)Nc1cccc(F)c1	x	-80.3	-16.3	x	x
CCOc1ccc(CN(C)C(=O)CNC(=O)c2ccc(Br)o2)cc1OC	x	0.8	80.1*	84.8*	0.708	AML12 tox ATP=13.1
COc1ccc(C)cc1NC(=O)Nc1ccc(C(=O)N2CCCC2)cc1	x	1.1	69.5*	95.1*	0.296	AML12 tox ATP=28.5
SMILES	MDM2 E3 inh	pCIP destab	Lipid droplet	Hep lipid conf	AML12 cytotox	others
CCOc1cc2[nH]c(=O)n(CCCC(=O)N(C)Cc3ccccc3)c(=O)c2cc1OCC	-7.2	0.5	69.9*	107.2*	-0.476	AML12 tox ATP=10.3
COc1ccc(OC)c(C(=O)Cn2cnc3ccccc3c2=O)c1	x	-7.6	x	x	x
COc1ccccc1OCCCCn1ncc2ccc(OC)c(OC)c2c1=O	x	2.4	-2.1	x	x
COc1ccc(N=Cc2nc(-c3ccccc3)oc2OC(C)=O)cc1	3.4	-4.2	1.6	x	x
CC(Cc1ccccc1)N1C(=O)c2cccc([N+](=O)[O-])c2C1=O (centres undefined)	x	7.8	1.3	x	x
CCOc1ccc(CN(C)CC(=O)NNC(=O)c2ccc(Cl)cc2)cc1OC	-7.0	-13.8	-0.2	x	x
COc1ccccc1/C=C/C(=O)NCC(=O)N/N=C/c1cc(Br)ccc1OC	8.9	-26.5	72.8*	105.9*	-1.08	AML12 tox ATP=17.9
COc1cc(CNC(=O)c2cccc(COc3ccc(Cl)cc3)c2)cc(OC)c1	-6.4	-7.2	56.9*	91.9*	-0.289	AML12 tox ATP=-3.1
Oc1c(/C=C/C=C/C=Nc2ccccc2)sc(=S)n1Cc1ccccc1	-3.6	-4.4	74.3*	75.7*	0.807	AML12 tox ATP=27.7
CCC1(c2ccccc2)NC(=O)N(CC(=O)N(C)Cc2c(F)cccc2Cl)C1=O (centres undefined)	x	-12.0	81.2*	99.0*	0.204	AML12 tox ATP=14.0
CS(=O)(=O)Nc1ccc(C(=O)Nc2ccc3c(c2)OCO3)cc1	-4.2	0.8	7.2	x	x
COc1ccc(C)cc1NC(=O)CCNS(=O)(=O)c1cccc(C(F)(F)F)c1	x	0.8	55.2*	83.4*	0.182	AML12 tox ATP=6.1
CCC(=O)Nc1nc(-c2ccc3c(c2)OCCO3)cs1	-20.3	-9.3	-7.5	x	x
O=C(CSCC(=O)N1CCCCC1)Nc1nc(-c2cccs2)cs1	-0.6	-17.6	x	x	x
CC(=O)c1ccc(N(CC(=O)NC2CCCC2)C(=O)CNC(=O)c2ccco2)cc1	x	2.6	12.4	x	x
CCCN(CCC)CCCNC(=O)c1nn(-c2cccc(OC)c2)c(=O)c2ccccc12	-6.7	-0.2	8.3	x	x
COc1ccc(CCNC(=O)CC(c2ccccc2)c2cc(C)ccc2O)cc1OC (centres undefined)	x	-12.2	53.4*	30.0	0.953
Cc1nc2nc(-c3ccc(Cl)cc3)nn2c(C)c1Cl	3.2	2.5	x	x	x
CCn1c(O)c(/C=C/C=C/C=Nc2ccccc2)sc1=S	-2.4	-15.1	14.7	x	x
COc1ccc(CNS(=O)(=O)c2ccc(S(=O)(=O)NC3CC3)cc2)cc1	x	-19.6	39.5	x	x
O=C(Nc1cccc(S(=O)(=O)N2CCOCC2)c1)c1ccc(Cl)c([N+](=O)[O-])c1	-9.1	0.7	60.7*	26.9	0.797
COc1ccc(-c2csc(NC(=O)c3ccc(OCC(=O)N4CCOCC4)c(OC)c3)n2)cc1	-22.7	7.1	83.0*	107.3*	-0.564	AML12 tox ATP=53.1
CC(=O)Nc1cccc(OCC(=O)NC(C)c2ccc3ccccc3c2)c1 (centres undefined)	x	-4.4	68.5*	38.4	0.155
CN(C)n1cnc2ccsc2c1=O	0.5	3.8	-0.5	x	x
COc1ccc(NC(=O)Cc2cccc3ccccc23)cc1	x	13.7	-10.0	x	x
COc1ccc(/C=C/C(=O)NCC(=O)N/N=C/c2cc(Br)ccc2OC)cc1	0.9	-5.0	x	x	x

Compound activity as filed in PubChem.
